Test results reported in ChEMBL document CHEMBL4602702, “Red-Emitting Dibenzodiazepinone Derivatives as Fluorescent Dualsteric Probes for the Muscarinic Acetylcholine M2 Receptor” (J Med Chem, 2020).

Experiments:
Type in all cases: cell-based
[1] = target: T1, Muscarinic acetylcholine receptor M1 (Homo sapiens, UniProt P11229); experiment: Displacement of [3H]-NMS from human muscarinic M1 receptor stably expressed in CHO-K9 cells by radioligand competitive binding assay
T1 sequence (P11229 whole entry): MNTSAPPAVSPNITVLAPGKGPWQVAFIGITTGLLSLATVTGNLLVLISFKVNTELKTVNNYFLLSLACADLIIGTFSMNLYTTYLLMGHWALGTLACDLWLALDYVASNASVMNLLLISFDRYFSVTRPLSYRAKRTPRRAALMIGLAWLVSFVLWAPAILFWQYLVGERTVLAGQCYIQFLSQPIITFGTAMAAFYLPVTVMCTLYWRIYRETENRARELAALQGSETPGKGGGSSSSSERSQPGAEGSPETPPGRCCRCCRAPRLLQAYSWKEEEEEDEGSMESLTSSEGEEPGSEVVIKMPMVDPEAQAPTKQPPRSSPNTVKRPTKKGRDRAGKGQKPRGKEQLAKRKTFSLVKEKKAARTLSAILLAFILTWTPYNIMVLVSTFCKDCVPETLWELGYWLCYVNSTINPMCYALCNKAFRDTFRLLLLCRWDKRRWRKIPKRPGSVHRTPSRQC
Summary of the method: (§1)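 Equilibrium competition binding at live CHO-hMxR cells with [3H]NMS at M1 0.2, M2 0.2, M3 0.2, M4 0.1, M5 0.3 nM. […] Four-parameter logistic fit converted to pKi; at least three experiments in triplicate (some two).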

[2] = target: T2, Muscarinic acetylcholine receptor M2 (Homo sapiens, UniProt P08172); experiment: Displacement of [3H]-NMS from human muscarinic M2 receptor stably expressed in CHO-K9 cells by radioligand competitive binding assay; summary of the method: as §1
T2 sequence (P08172 whole entry): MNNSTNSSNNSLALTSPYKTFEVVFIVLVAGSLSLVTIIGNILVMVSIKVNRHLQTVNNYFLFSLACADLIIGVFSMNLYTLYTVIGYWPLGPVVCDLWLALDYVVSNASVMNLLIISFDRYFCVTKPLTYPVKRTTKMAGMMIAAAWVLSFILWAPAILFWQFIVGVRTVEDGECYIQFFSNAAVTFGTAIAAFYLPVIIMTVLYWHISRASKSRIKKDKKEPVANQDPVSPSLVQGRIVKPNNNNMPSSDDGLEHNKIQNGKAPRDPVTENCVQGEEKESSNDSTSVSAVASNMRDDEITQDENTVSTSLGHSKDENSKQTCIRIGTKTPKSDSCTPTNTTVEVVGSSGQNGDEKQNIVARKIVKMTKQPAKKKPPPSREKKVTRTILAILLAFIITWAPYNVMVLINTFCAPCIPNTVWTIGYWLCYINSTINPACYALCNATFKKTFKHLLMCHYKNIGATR

[3] = target: Muscarinic acetylcholine receptor M3 (Homo sapiens, UniProt P20309); experiment: Displacement of [3H]-NMS from human muscarinic M3 receptor stably expressed in CHO-K9 cells by radioligand competitive binding assay; summary of the method: as §1
[4] = target: T3, Muscarinic acetylcholine receptor M4 (Homo sapiens, UniProt P08173); experiment: Displacement of [3H]-NMS from human muscarinic M4 receptor stably expressed in CHO-K9 cells by radioligand competitive binding assay; summary of the method: as §1
T3 sequence (P08173 whole entry): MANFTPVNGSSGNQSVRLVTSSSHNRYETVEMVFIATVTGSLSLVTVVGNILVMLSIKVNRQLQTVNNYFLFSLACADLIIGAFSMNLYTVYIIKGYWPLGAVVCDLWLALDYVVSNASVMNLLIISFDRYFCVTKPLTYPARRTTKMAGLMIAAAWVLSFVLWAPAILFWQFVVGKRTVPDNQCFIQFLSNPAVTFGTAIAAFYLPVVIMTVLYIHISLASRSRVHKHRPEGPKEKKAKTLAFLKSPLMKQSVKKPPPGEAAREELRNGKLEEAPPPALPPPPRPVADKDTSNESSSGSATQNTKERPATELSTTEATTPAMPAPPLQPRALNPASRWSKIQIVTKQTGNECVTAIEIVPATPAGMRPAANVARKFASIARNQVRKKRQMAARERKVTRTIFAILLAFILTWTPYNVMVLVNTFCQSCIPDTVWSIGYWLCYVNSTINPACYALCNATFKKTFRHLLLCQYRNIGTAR

[5] = target: T4, Muscarinic acetylcholine receptor M5 (Homo sapiens, UniProt P08912); experiment: Displacement of [3H]-NMS from human muscarinic M5 receptor stably expressed in CHO-K9 cells by radioligand competitive binding assay; summary of the method: as §1
T4 sequence (P08912 whole entry): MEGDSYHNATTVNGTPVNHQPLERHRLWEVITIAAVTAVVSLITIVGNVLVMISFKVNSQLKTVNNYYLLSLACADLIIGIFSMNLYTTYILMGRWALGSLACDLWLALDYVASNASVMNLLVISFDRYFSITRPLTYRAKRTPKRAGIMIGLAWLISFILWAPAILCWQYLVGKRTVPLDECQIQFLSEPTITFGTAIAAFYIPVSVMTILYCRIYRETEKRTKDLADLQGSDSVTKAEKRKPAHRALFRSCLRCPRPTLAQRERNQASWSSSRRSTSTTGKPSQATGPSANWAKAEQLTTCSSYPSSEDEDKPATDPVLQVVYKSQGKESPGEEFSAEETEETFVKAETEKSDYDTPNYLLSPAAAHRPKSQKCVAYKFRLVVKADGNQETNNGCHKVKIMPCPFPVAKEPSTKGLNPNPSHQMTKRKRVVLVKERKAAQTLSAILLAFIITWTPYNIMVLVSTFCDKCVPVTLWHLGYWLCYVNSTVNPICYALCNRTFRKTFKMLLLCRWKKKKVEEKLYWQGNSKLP

[6] = target: T2, Muscarinic acetylcholine receptor M2; experiment: Displacement of 4-(2-((1E,3E)-5-((E)-3,3-Dimethyl-1-(6-oxo-6-((2-(3-(1-(4-(1-(2-oxo-2-(11-oxo-10,11-dihydro-5H-dibenzo[b,e][1,4]diazepin-5-yl)ethyl)piperidin-4-yl)butyl)-1H-imidazol-4-yl)propanamido)ethyl)-amino)hexyl)-5-sulfoindolin-2-ylidene)penta-1,3-dien-1-yl)-3,3-dimethyl-3H-indol-1-ium-1-yl)butane-1-sulfonateHydrotrifluoroacetate fluorescent tracer from human muscarinic M2 receptor expressed in […] cells measured after 60 mins by Hoechst H33342 dye based confocal plate reader assay
[7] = target: T2, Muscarinic acetylcholine receptor M2; experiment: Displacement of 4-(2-((1E,3E)-5-((E)-1-(6-((3,5-Bis((2-(3-(1-(4-(1-(2-oxo-2-(11-oxo-10,11-dihydro-5H-dibenzo[b,e][1,4]diazepin-5-yl)ethyl)piperidin-4-yl)butyl)-1H-imidazol-4-yl)propanamido)ethyl)carbamoyl)benzyl)amino)-6-oxohexyl)-3,3-dimethyl-5-sulfoindolin-2-ylidene)penta-1,3-dien-1-yl)-3,3-dimethyl-3H-indol-1-ium-1-yl)butane-1-sulfonate Tris(hydrotrifluoroacetate) fluorescent tracer from human muscarinic M2 receptor expressed in […] cells measured after 60 mins by Hoechst H33342 dye based confocal plate reader assay

Muscarinic acetylcholine receptor M3, sequence (P20309 whole entry): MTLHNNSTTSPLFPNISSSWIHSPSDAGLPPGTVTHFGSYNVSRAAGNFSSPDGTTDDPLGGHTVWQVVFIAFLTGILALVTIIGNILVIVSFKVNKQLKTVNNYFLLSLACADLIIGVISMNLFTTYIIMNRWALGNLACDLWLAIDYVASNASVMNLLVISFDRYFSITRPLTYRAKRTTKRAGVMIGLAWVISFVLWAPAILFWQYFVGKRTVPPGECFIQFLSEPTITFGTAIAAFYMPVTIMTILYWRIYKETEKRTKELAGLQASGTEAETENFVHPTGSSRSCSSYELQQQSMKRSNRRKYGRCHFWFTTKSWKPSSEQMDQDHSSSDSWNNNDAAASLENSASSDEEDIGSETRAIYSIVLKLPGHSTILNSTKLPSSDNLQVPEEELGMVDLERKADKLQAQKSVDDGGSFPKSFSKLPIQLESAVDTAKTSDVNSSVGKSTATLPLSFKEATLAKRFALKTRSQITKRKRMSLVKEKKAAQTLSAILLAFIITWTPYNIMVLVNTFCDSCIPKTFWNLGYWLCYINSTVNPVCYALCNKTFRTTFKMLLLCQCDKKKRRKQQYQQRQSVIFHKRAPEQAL

| Ki [1] [nM] | Ki [2] [nM] | Ki [3] [nM] | Ki [4] [nM] | Ki [5] [nM] | Ki [6] [nM] | Ki [7] [nM] | SMILES |
| --- | --- | --- | --- | --- | --- | --- | --- |
| 13.8 | 3.02 | 148 | 9.55 | 389 |  |  | Cc1cc(/C=C/C=C/c2ccc(N(C)C)cc2)cc(C)[n+]1CCN1CCN(CCCCC2CCN(CC(=O)N3c4ccccc4NC(=O)c4ccccc43)CC2)CC1 |
|  |  |  |  |  | 0.355 | 0.525 | CCC(=O)NCc1cc(C(=O)NCCNC(=O)CCc2cn(CCCCC3CCN(CC(=O)N4c5ccccc5NC(=O)c5ccccc54)CC3)cn2)cc(C(=O)NCCNC(=O)CCc2cn(CCCCC3CCN(CC(=O)N4c5ccccc5NC(=O)c5ccccc54)CC3)cn2)c1 |
| 30.9 | 17 | 85.1 | 16.2 | 200 |  |  | Cc1cc(/C=C/C=C/c2ccc(N(C)C)cc2)cc(C)[n+]1CCCCC1CCN(CC(=O)N2c3ccccc3NC(=O)c3ccccc32)CC1 |
|  | 0.933 |  |  |  |  |  | CC1(C)C(/C=C/C=C/C=C2/N(CCCCCC(=O)NCCNC(=O)CCc3cn(CCCCC4CCN(CC(=O)N5c6ccccc6NC(=O)c6ccccc65)CC4)cn3)c3ccccc3C2(C)C)=[N+](CCCCS(=O)(=O)[O-])c2ccccc21 |
| 347 | 141 | 871 | 200 | 871 |  |  | CC1(C)C(/C=C/C=C/C=C2/N(CCCCCC(=O)NCCCCC3CCN(CC(=O)N4c5ccccc5NC(=O)c5ccccc54)CC3)c3ccccc3C2(C)C)=[N+](CCCCS(=O)(=O)[O-])c2ccccc21 |
| 5.89 | 0.182 | 145 | 0.447 | 234 |  |  | NCCN1CCN(CCCCC2CCN(CC(=O)N3c4ccccc4NC(=O)c4ccccc43)CC2)CC1 |
| 120 | 53.7 | 631 | 67.6 | 288 |  |  | C[N+]1=C(/C=C/C=C/C=C2/N(CCCCCC(=O)NCCCCC3CCN(CC(=O)N4c5ccccc5NC(=O)c5ccccc54)CC3)c3ccccc3C2(C)C)C(C)(C)c2ccccc21 |
